Experimental data from paper PMC5796531 (Chemistry (Weinheim an der Bergstrasse, Germany), 2014).
Read-outs that look alike come from different tables or passages of the source.

Columns and labels:
Type in all cases: cell-based, human
[1] = test system: HEK293 non-cancerous cells; assay: MTT cell growth inhibition assay, HEK293; conditions: read-out: IC50 values, HEK293
How it was run: (§1)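 MTT assay: cells seeded at 1 × 10^5/well and allowed to adhere 24 h (37°C, 5% CO2). Compound was diluted from DMSO:water (1:3) stock into incomplete medium; finals 300–0.07 μM for 24 h. After a PBS rinse, cells got MTT (5 mg/ml) for 3 h; formazan dissolved in DMSO; A540 read. % viability = OD sample/OD control ×100. IC50 from dose-response curve fitting. Three independent duplicate sets; untreated and cisplatin controls.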

[2] = test system: KB head and neck cancer cells; assay: MTT cell growth inhibition assay, KB; conditions: read-out: IC50 values, KB
How it was run: as §1

T98G brain cancer cells = assay: MTT cell growth inhibition assay, T98G; conditions: read-out: IC50 values, T98G
How it was run: as §1

[3] = test system: SNU80 thyroid cancer cells; assay: MTT cell growth inhibition assay, SNU80; conditions: read-out: IC50 values, SNU80
How it was run: as §1

T98G cells = assay: Cellular uptake by fluorescence detection; conditions: 1–4 μM
How it was run: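 T98G cells in 96-well plates were allowed to adhere for 12 h, then exposed to 1–4 μM at 37°C in complete medium. After a PBS wash and medium replacement, cell-associated fluorescence was read on a plate reader (ex 330, em 485 nm). Free ligand served as the positive control. Microscopy: cells on glass slides, 2 μM overnight, ex 340–380 / barrier 435–485 filters.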

Row | IC50 ([2]; Homo sapiens, 24 h) [µM] | IC50 (T98G brain cancer cells; Homo sapiens, T98G, 24 h) [µM] | IC50 ([3]; Homo sapiens, 24 h) [µM] | SMILES | IC50 ([1]; HEK293 non-cancerous cells, MTT, 24 h treatment) [µM] | IC50 ([2]; KB head and neck cancer cells, MTT, 24 h treatment) [µM] | IC50 (T98G brain cancer cells; T98G brain cancer cells, MTT, 24 h treatment) [µM] | IC50 ([3]; SNU80 thyroid cancer cells, MTT, 24 h treatment) [µM] | IC50 ([1]; Homo sapiens, HEK293, 24 h) [µM] | cellular uptake: fluorescence detected in cells (T98G cells)
1 |  |  |  | N.N.[Cl][Pt][Cl] [cisplatin, reference compound] | 17.3 | 72.6 | 69.6 | 49.3 |  | 
2 | 125 | 144 | 107 | O=C(Nc1ccc(C#Cc2ccncc2)cc1)c1cccc(C(=O)Nc2ccc(C#Cc3ccncc3)cc2)n1 [Complex 1, N,N′-bis(4-(pyridin-4-ylethynyl)phenyl)pyridine-2,6-dicarboxamide] |  |  |  |  | 157 | very weak fluorescence
